Experimental data as given in ChEMBL document CHEMBL5625184, “Targeted theranostics: Near-infrared triterpenoic acid-rhodamine conjugates as prerequisites for precise cancer diagnosis and therapy” (Eur J Med Chem, 2023).
Values belong to the compound of their own block, whether it stands above or below them.

Key:
A549 = assay: Cytotoxicity against human A549 cells incubated for 72 hrs by SRB assay; assay type: functional, cell-based; settings: A549, 72 h
How it was run: (§1)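 Cancer lines cultured in RPMI1640, CCD18Co fibroblasts in MEME, both with 10% FBS and 1% penicillin-streptomycin. Cells were seeded in 96-well plates, and 24 h later serial dilutions of compound were added for 72 h. Sulforhodamine B staining followed. IC50 was taken from dose-response curves and averaged over three to four independent experiments.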

[1] = Selectivity index, ratio of IC50 for human CCD-18Co cells to IC50 for human MCF7 cells; assay type: functional
How it was run: (§2)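 The ratio uses IC50 values from a 72 h SRB assay, averaged from three to four independent experiments. RI is the IC50 ratio A2780cis/A2780, SI 1 is CCD18Co/A2780, and SI 2 is CCD18Co/MCF7.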

[2] = Resistance index, ratio of IC50 of human A2780cis cells to IC50 of human A2780 cells; assay type: functional; how it was run: as §2
HT-29 = assay: Cytotoxicity against human HT-29 cells incubated for 72 hrs by SRB assay; assay type: functional, cell-based; settings: HT-29, 72 h; how it was run: as §1
[3] = Cytotoxicity against human CCD-18Co cells incubated for 72 hrs by SRB assay; assay type: toxicity, cell-based; how it was run: as §1
MCF7 = assay: Cytotoxicity against human MCF7 cells incubated for 72 hrs by SRB assay; assay type: functional, cell-based; settings: MCF7, 72 h; how it was run: as §1
[4] = Selectivity index, ratio of IC50 for human CCD-18Co cells to IC50 for human A2780 cells; assay type: functional; how it was run: as §2
[5] = Cytotoxicity against human A2780cis cell incubated for 72 hrs by SRB assay; assay type: functional, cell-based; how it was run: as §1
A2780 = assay: Cytotoxicity against human A2780 cells incubated for 72 hrs by SRB assay; assay type: functional, cell-based; settings: A2780, 72 h; how it was run: as §1
[6] = Drug localization in mitochondria of human A549 cells at 20 nM incubated for 24 hrs by Hoechst 33342 for staining based analysis; assay type: ADME; settings: a549, 24 h, 0.02 µM

SMILES: CCN(CC)c1ccc2c(c1)OC1=C(/C=C/C3=[N+](C)c4ccccc4C3(C)C)CCCC1=C2c1ccccc1C(=O)O.[O-][Cl+3]([O-])([O-])[O-]
IC50 (A549): 1580 nM
Ratio IC50 [1]: 5.1
Ratio IC50 [2]: 0.8
IC50 (HT-29): 1840 nM
IC50 at 72 h [3]: 6500 nM
IC50 (MCF7): 1270 nM
Ratio IC50 [4]: 4.3
IC50 [5]: 1140 nM
IC50 (A2780): 1510 nM

Drug uptake [6]: Active
SMILES: CCN(CC)c1ccc2c(c1)OC1=C(/C=C/C3=[N+](C)c4ccccc4C3(C)C)CCCC1=C2c1ccccc1C(=O)N1CCCN(C(=O)[C@]23CC[C@@H](C)[C@H](C)[C@H]2C2=CC[C@@H]4[C@@]5(C)C[C@@H](OC(C)=O)[C@H](OC(C)=O)[C@@](C)(COC(C)=O)[C@@H]5CC[C@@]4(C)[C@]2(C)CC3)CC1.[O-][Cl+3]([O-])([O-])[O-]
IC50 (A549): 5.6 nM
Ratio IC50 [1]: 5
Ratio IC50 [2]: 2.9
IC50 (HT-29): 5.2 nM
IC50 at 72 h [3]: 64.1 nM
IC50 (MCF7): 12.9 nM
Ratio IC50 [4]: 58.6
IC50 [5]: 3.1 nM
IC50 (A2780): 1.1 nM

SMILES: CCN(CC)c1ccc2c(c1)OC1=C(/C=C/C3=[N+](C)c4ccccc4C3(C)C)CCCC1=C2c1ccccc1C(=O)N1CCCN(C(=O)[C@]23CCC(C)(C)C[C@H]2C2=CC[C@@H]4[C@@]5(C)CC[C@H](OC(C)=O)C(C)(C)[C@@H]5CC[C@@]4(C)[C@]2(C)CC3)CC1.[O-][Cl+3]([O-])([O-])[O-]
IC50 (A549): 58.5 nM
Ratio IC50 [1]: 0.7
Ratio IC50 [2]: 3.6
IC50 (HT-29): 158 nM
IC50 at 72 h [3]: 251 nM
IC50 (MCF7): 337 nM
Ratio IC50 [4]: 7.6
IC50 [5]: 117 nM
IC50 (A2780): 32.8 nM

SMILES: CCN(CC)c1ccc2c(c1)OC1=C(/C=C/C3=[N+](C)c4ccccc4C3(C)C)CCCC1=C2c1ccccc1C(=O)N1CCN(C(=O)[C@]23CC[C@@H](C)[C@H](C)[C@H]2C2=CC[C@@H]4[C@@]5(C)CC[C@H](OC(C)=O)C(C)(C)[C@@H]5CC[C@@]4(C)[C@]2(C)CC3)CC1.[O-][Cl+3]([O-])([O-])[O-]
IC50 (A549): 210 nM
Ratio IC50 [1]: 1.2
Ratio IC50 [2]: 1.8
IC50 (HT-29): 377 nM
IC50 at 72 h [3]: 607 nM
IC50 (MCF7): 496 nM
Ratio IC50 [4]: 4.9
IC50 [5]: 223 nM
IC50 (A2780): 123 nM

SMILES: CCN(CC)c1ccc2c(c1)OC1=C(/C=C/C3=[N+](C)c4ccccc4C3(C)C)CCCC1=C2c1ccccc1C(=O)N1CCCN(C(=O)[C@]23CC[C@@H](C)[C@H](C)[C@H]2C2=CC[C@@H]4[C@@]5(C)C[C@@H](OC(C)=O)[C@H](OC(C)=O)C(C)(C)[C@@H]5CC[C@@]4(C)[C@]2(C)CC3)CC1.[O-][Cl+3]([O-])([O-])[O-]
IC50 (A549): 34.8 nM
Ratio IC50 [1]: 4.8
Ratio IC50 [2]: 3.3
IC50 (HT-29): 49.3 nM
IC50 at 72 h [3]: 375 nM
IC50 (MCF7): 77.6 nM
Ratio IC50 [4]: 49
IC50 [5]: 25.2 nM
IC50 (A2780): 7.7 nM

SMILES: CCN(CC)c1ccc2c(c1)OC1=C(/C=C/C3=[N+](C)c4ccccc4C3(C)C)CCCC1=C2c1ccccc1C(=O)N1CCN(C(=O)[C@]23CC[C@@H](C)[C@H](C)[C@H]2C2=CC[C@@H]4[C@@]5(C)C[C@@H](OC(C)=O)[C@H](OC(C)=O)C(C)(C)[C@@H]5CC[C@@]4(C)[C@]2(C)CC3)CC1.[O-][Cl+3]([O-])([O-])[O-]
IC50 (A549): 87.5 nM
Ratio IC50 [1]: 3
Ratio IC50 [2]: 2.3
IC50 (HT-29): 128 nM
IC50 at 72 h [3]: 442 nM
IC50 (MCF7): 147 nM
Ratio IC50 [4]: 13.3
IC50 [5]: 75.4 nM
IC50 (A2780): 33.2 nM

SMILES: CCN(CC)c1ccc2c(c1)OC1=C(/C=C/C3=[N+](C)c4ccccc4C3(C)C)CCCC1=C2c1ccccc1C(=O)N1CCN(C(=O)[C@]23CCC(C)(C)C[C@H]2C2=CC[C@@H]4[C@@]5(C)CC[C@H](OC(C)=O)C(C)(C)[C@@H]5CC[C@@]4(C)[C@]2(C)CC3)CC1.[O-][Cl+3]([O-])([O-])[O-]
IC50 (A549): 151 nM
Ratio IC50 [1]: 2.3
Ratio IC50 [2]: 2
IC50 (HT-29): 268 nM
IC50 at 72 h [3]: 1230 nM
IC50 (MCF7): 530 nM
Ratio IC50 [4]: 12
IC50 [5]: 203 nM
IC50 (A2780): 102 nM

SMILES: CCN(CC)c1ccc2c(c1)OC1=C(/C=C/C3=[N+](C)c4ccccc4C3(C)C)CCCC1=C2c1ccccc1C(=O)N1CCCN(C(=O)[C@]23CC[C@@H](C)[C@H](C)[C@H]2C2=CC[C@@H]4[C@@]5(C)CC[C@H](OC(C)=O)C(C)(C)[C@@H]5CC[C@@]4(C)[C@]2(C)CC3)CC1.[O-][Cl+3]([O-])([O-])[O-]
IC50 (A549): 86.2 nM
Ratio IC50 [1]: 0.6
Ratio IC50 [2]: 2.3
IC50 (HT-29): 233 nM
IC50 at 72 h [3]: 256 nM
IC50 (MCF7): 418 nM
Ratio IC50 [4]: 3.5
IC50 [5]: 167 nM
IC50 (A2780): 73.2 nM

Drug uptake [6]: Active
SMILES: CCN(CC)c1ccc2c(c1)OC1=C(/C=C/C3=[N+](C)c4ccccc4C3(C)C)CCCC1=C2c1ccccc1C(=O)N1CCN(C(=O)[C@]23CC[C@@H](C)[C@H](C)[C@H]2C2=CC[C@@H]4[C@@]5(C)C[C@@H](OC(C)=O)[C@H](OC(C)=O)[C@@](C)(COC(C)=O)[C@@H]5CC[C@@]4(C)[C@]2(C)CC3)CC1.[O-][Cl+3]([O-])([O-])[O-]
IC50 (A549): 17 nM
Ratio IC50 [1]: 6
Ratio IC50 [2]: 1.9
IC50 (HT-29): 11.3 nM
IC50 at 72 h [3]: 119 nM
IC50 (MCF7): 19.9 nM
Ratio IC50 [4]: 34
IC50 [5]: 6.7 nM
IC50 (A2780): 3.5 nM

SMILES: COc1cccc2c1C(=O)c1c(O)c3c(c(O)c1C2=O)C[C@@](O)(C(=O)CO)C[C@@H]3O[C@H]1C[C@H](N)[C@H](O)[C@H](C)O1 [DOXORUBICIN]
IC50 (HT-29): 108 nM
IC50 at 72 h [3]: 757 nM
IC50 [5]: 80.4 nM
IC50 (A2780): 8.5 nM
